Laboratory results published in ChEMBL document CHEMBL4680226, “Design, synthesis, and evaluation of N-phenyl-4-(2-phenylsulfonamido)-benzamides as microtubule-targeting agents in drug-resistant cancer cells, displaying HDAC inhibitory response” (Eur J Med Chem, 2020).
Each block holds one compound with its values, some of them ahead of it. The source made the active and inactive calls. The calls are words filed in the database; no cut-off is given here.

Assays:
[1] = tested on: KB; test: Antiproliferative activity against human KB cells incubated for 48 hrs by SRB assay; assay type: functional
Procedure, shortened: (§1)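 KB parental and resistant sublines kept in RPMI 1640 with 5% FBS at 37 °C, 5% CO2. Cells plated, left overnight, then given graded compound concentrations for 48 h. A time-zero plate was fixed with 10% TCA at dosing. Cells were stained with 0.4% SRB in 1% acetic acid, unbound dye washed off, bound dye dissolved in 10 mM Tris base, and absorbance read at 515 nm.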

[2] = target: T1, Tubulin (Homo sapiens) (UniProt P68371+Q9H4B7+P0DPH7+P68366+Q13509+Q71U36+P04350+Q3ZCM7+P07437+P68363+Q9BQE3+Q6PEY2+Q13885+Q9BVA1+Q9BUF5); test: Induction of microtubule disruption in human KB7D cells at 1 uM measured after 24 hrs by DAPI staining based deconvolution fluorescence microscopic analysis; assay type: cell-based
Procedure, shortened: (§2)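 Cells on glass coverslips treated 24 h, fixed in 4% paraformaldehyde for 15 min, and permeabilized with 0.5% Triton X-100. Blocked in PBS/2% BSA, stained with anti-beta-tubulin (1:250) and Alexa 488 anti-mouse (1:250), and mounted with DAPI. Imaged by wide-field deconvolution microscopy.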

[3] = tested on: KB-VIN; test: Cell cycle arrest in human KB-VIN cells assessed as increase in accumulation at sub-G1 phase at 0.1 uM measured after 48 hrs by propidium iodide staining based flow cytometry; assay type: functional
Procedure, shortened: (§3)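 Cells seeded at 2.5×10^5 per well and exposed to DMSO or compound for the stated times. They were washed in PBS and fixed overnight in ice-cold 70% ethanol at −20 °C. Staining used propidium iodide 80 µg/mL with 0.1% Triton X-100 and RNase A 100 µg/mL in PBS. DNA content was read by FACScan flow cytometry.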

[4] = tested on: KB-VIN; test: Induction of apoptosis in human KB-VIN cells assessed as increase in cleaved PARP expression at 0.1 uM measured after 24 hrs by Western blot analysis; assay type: functional, cell-based
Procedure, shortened: (§4)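 Resistant KB cells attached overnight, then drug-treated at the stated concentrations and times (24 h or 48 h). Lysates were immunoblotted for cleaved PARP, caspase-3, -8 and -9, and γH2AX, with anti-mouse or anti-rabbit IgG secondaries.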

[5] = tested on: KB-VIN; test: Induction of apoptosis in human KB-VIN cells assessed as increase in activated gammaH2AX expression at 0.1 uM measured after 24 hrs by Western blot analysis; assay type: functional, cell-based; procedure, shortened: as §4
[6] = tested on: KB-VIN; test: Induction of apoptosis in human KB-VIN cells assessed as increase in cleaved caspase-9 expression at 0.1 uM measured after 48 hrs by Western blot analysis; assay type: functional, cell-based; procedure, shortened: as §4
[7] = target: T1, Tubulin (Homo sapiens); test: Induction of microtubule disruption in human KB7D cells assessed as polymerized fraction at 1 uM measured after 16 hrs by SDS-PAGE analysis (reference value: 26.4 to 29%); assay type: cell-based
Procedure, shortened: (§5)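 KB-Vin or KB-7D cells treated 16 h, then lysed 5 min at 37 °C in the dark in hypotonic buffer (1% NP-40, 1 mmol/L MgCl2, 2 mmol/L EGTA, 50 mmol/L Tris-HCl pH 6.8, protease inhibitors). Spun 13000 rpm, 10 min, room temperature. Soluble supernatant and resuspended polymerized pellet run on SDS-PAGE.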

[8] = tested on: KB-VIN; test: Induction of apoptosis in human KB-VIN cells assessed as increase in cleaved PARP expression at 0.1 uM measured after 48 hrs by Western blot analysis; assay type: functional, cell-based; procedure, shortened: as §4
[9] = target: T1, Tubulin (Homo sapiens); test: Induction of microtubule disruption in human KB-VIN cells assessed as polymerized fraction at 0.1 uM measured after 16 hrs by SDS-PAGE analysis (reference value: 23.1 to 25.5%); assay type: cell-based; procedure, shortened: as §5
[10] = target: T1, Tubulin (Homo sapiens); test: Induction of microtubule disruption in human KB-VIN cells at 1 uM measured after 24 hrs by DAPI staining based deconvolution fluorescence microscopic analysis; assay type: cell-based; procedure, shortened: as §2
[11] = target: T1, Tubulin (Homo sapiens); test: Induction of microtubule disruption in human KB7D cells assessed as polymerized fraction at 0.01 uM measured after 16 hrs by SDS-PAGE analysis (reference value: 26.4 to 29%); assay type: cell-based; procedure, shortened: as §5
[12] = tested on: KB-VIN; test: Induction of apoptosis in human KB-VIN cells assessed as increase in cleaved caspase-3 expression at 0.1 uM measured after 48 hrs by Western blot analysis; assay type: functional, cell-based; procedure, shortened: as §4
[13] = tested on: KB-VIN; test: Induction of apoptosis in human KB-VIN cells assessed as increase in cleaved caspase-9 expression at 0.1 uM measured after 24 hrs by Western blot analysis; assay type: functional, cell-based; procedure, shortened: as §4
[14] = tested on: KB-VIN; test: Induction of apoptosis in human KB-VIN cells assessed as increase in activated gammaH2AX expression at 0.1 uM measured after 48 hrs by Western blot analysis; assay type: functional, cell-based; procedure, shortened: as §4
[15] = tested on: KB-VIN; test: Cell cycle arrest in human KB-VIN cells assessed as increase in accumulation at sub-G1 phase at 0.01 to 0.1 uM measured after 24 hrs by propidium iodide staining based flow cytometry; assay type: functional; details: dose 0.01-0.1 µM; procedure, shortened: as §3
[16] = Antiproliferative activity against human KB-VIN cells incubated for 48 hrs by SRB assay; assay type: functional; details: KBVIN; procedure, shortened: as §1
[17] = target: T1, Tubulin (Homo sapiens); test: Induction of microtubule disruption in human KB-VIN cells assessed as polymerized fraction at 1 uM measured after 16 hrs by SDS-PAGE analysis (reference value: 23.1 to 25.5%); assay type: cell-based; procedure, shortened: as §5
[18] = tested on: KB-VIN; test: Induction of apoptosis in human KB-VIN cells assessed as increase in cleaved caspase-3 expression at 0.1 uM measured after 24 hrs by Western blot analysis; assay type: functional, cell-based; procedure, shortened: as §4
[19] = target: T1, Tubulin (Homo sapiens); test: Induction of microtubule disruption in human KB7D cells assessed as polymerized fraction at 0.1 uM measured after 16 hrs by SDS-PAGE analysis (reference value: 26.4 to 29%); assay type: cell-based; procedure, shortened: as §5
[20] = tested on: KB-VIN; test: Induction of apoptosis in human KB-VIN cells assessed as increase in cleaved caspase-8 expression at 0.1 uM measured after 24 hrs by Western blot analysis; assay type: functional, cell-based; procedure, shortened: as §4
[21] = target: T1, Tubulin (Homo sapiens); test: Induction of microtubule disruption in human KB-VIN cells assessed as polymerized fraction at 0.01 uM measured after 16 hrs by SDS-PAGE analysis (reference value: 23.1 to 25.5%); assay type: cell-based; procedure, shortened: as §5
[22] = tested on: KB-VIN; test: Induction of apoptosis in human KB-VIN cells assessed as increase in cleaved caspase-8 expression at 0.1 uM measured after 48 hrs by Western blot analysis; assay type: functional, cell-based; procedure, shortened: as §4
[23] = tested on: KB7D; test: Induction of apoptosis in human KB7D cells assessed as increase in activated gammaH2AX expression at 0.1 uM measured after 24 hrs by Western blot analysis; assay type: functional, cell-based; procedure, shortened: as §4
[24] = Antiproliferative activity against human KB7D cells incubated for 48 hrs by SRB assay; assay type: functional; procedure, shortened: as §1

GI50 [1]: 472 nM
Structure (SMILES): COc1ccc(S(=O)(=O)Nc2ccccc2CCc2ccc(C(=O)Nc3ccccc3O)cc2)cc1

GI50 [1]: 678 nM
Structure (SMILES): COc1ccc(S(=O)(=O)Nc2cccc(CCc3ccc(C(=O)Nc4ccccc4N)cc3)c2)cc1

GI50 [1]: > 10000 nM
Structure (SMILES): COc1ccc(S(=O)(=O)Nc2ccccc2CCc2ccc(C(=O)NO)cc2)cc1

GI50 [1]: 286 nM
Structure (SMILES): COc1ccc(S(=O)(=O)Nc2ccccc2CCc2ccc(C(=O)Nc3ccc(N)cc3)cc2)cc1

GI50 [1]: 790 nM
Structure (SMILES): N#Cc1ccc(S(=O)(=O)Nc2ccccc2CCc2ccc(C(=O)Nc3ccccc3N)cc2)cc1

GI50 [1]: > 10000 nM
Structure (SMILES): COc1ccc(S(=O)(=O)Nc2ccc(CCc3ccc(C(=O)Nc4ccccc4N)cc3)cc2)cc1

GI50 [1]: 137 nM
Structure (SMILES): COc1ccc(S(=O)(=O)Nc2ccccc2CCc2ccc(C(=O)Nc3ccccc3)cc2)cc1

GI50 [1]: > 10000 nM
Structure (SMILES): Nc1ccccc1NC(=O)c1ccc(CCc2ccccc2)cc1

Activity [2]: Active | Activity [7]: 29.1% | Activity [9]: 28.8% | Activity [10]: Active | Activity [11]: 30.4% | GI50 [1]: 1.86 nM | Activity [17]: 25.2% | Activity [19]: 25.8% | Activity [21]: 25.5%
Structure (SMILES): CC[C@]1(O)C[C@H]2CN(CCc3c([nH]c4ccccc34)[C@@](C(=O)OC)(c3cc4c(cc3OC)N(C=O)[C@H]3[C@@](O)(C(=O)OC)[C@H](OC(C)=O)[C@]5(CC)C=CCN6CC[C@]43[C@@H]65)C2)C1 [VINCRISTINE]
Activity [3]: Active | Activity [4]: Active | Activity [5]: Active | Activity [6]: Active | Activity [8]: Active | Activity [12]: Active | Activity [13]: Active | Activity [14]: Active | Activity [15]: Active | GI50 [16]: 219 nM | Activity [18]: Active | Activity [20]: Active | Activity [22]: Active

GI50 [1]: 801 nM
Structure (SMILES): COc1ccc(S(=O)(=O)Nc2cccnc2Nc2ccc(O)cc2)cc1 [ABT-751]
Activity [23]: Active | GI50 [16]: 2070 nM | GI50 [24]: 444 nM

GI50 [1]: 456 nM
Structure (SMILES): Nc1ccccc1NC(=O)c1ccc(CCc2ccccc2NS(=O)(=O)c2ccccc2)cc1

GI50 [1]: 442 nM
Structure (SMILES): COc1ccc(S(=O)(=O)Nc2ccccc2-c2ccc(C(=O)Nc3ccccc3N)cc2)cc1
